# Assay results taken from ChEMBL document CHEMBL1130160 (J Med Chem, 1997).
# Calls of active or inactive are those of the source. The rule behind the calls is not given here.
# Tests used:
# [1] = biological target: T1, Estrogen receptor (Homo sapiens, UniProt Q92731+P03372); assay: In vitro relative binding affinity by competition with [3H]17-beta-estradiol for estrogen receptor in MCF-7 cell lysate; Not active at the doses tested; type: cell-based
# Method in brief: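 Human MCF-7 cell lysate (0.5–1.0 mg/mL total protein) incubated 18 h at 4 °C with 0.5 nM [3H]17β-estradiol and serial dilutions of test compound. Unbound radioligand removed with dextran/charcoal and centrifugation; bound label in the supernatant counted by scintillation. RBA = IC50(17β-estradiol)/IC50(test compound) × 100.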
# [2] = tested on: MCF7; assay: Inhibition of MCF-7 cell proliferation stimulated by 10e-[…] M 17-beta-estradiol; Not active at the doses tested; type: functional, cell-based, Homo sapiens
# [3] = tested on: Rattus norvegicus; assay: Dose required to reduce serum cholesterol by 50% relative to OVX controls was determined (in vivo); type: functional
# Method in brief: (§1)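 OVX Sprague–Dawley rats (75 days old), 5–6 per group, dosed once daily by oral gavage for 4 consecutive days, starting 14 days after ovariectomy. Vehicle was 20% β-hydroxycyclodextrin at 1 mL/kg, or 1.5% carboxymethylcellulose in some cases. Rats were fasted after the last dose and bled by cardiac puncture next morning.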
# [4] = tested on: Rattus norvegicus; assay: Percent decrease in serum cholesterol relative to OVX control at 0.1 mg/kg in rat was determined (in vivo); type: functional; method in brief: as §1
# [5] = tested on: Rattus norvegicus; assay: Percent decrease in serum cholesterol relative to OVX control at 1 mg/kg in rat; type: functional; method in brief: as §1
# [6] = tested on: Rattus norvegicus; assay: Percent decrease in serum cholesterol relative to OVX control at 10 mg/kg in rat was determined (in vivo); type: functional; method in brief: as §1
# [7] = tested on: Rattus norvegicus; assay: Minimum effective dose at which significant increase in uterine eosinophil peroxidase (EPO) activity in rat was determined (in vivo); type: functional; details: read-out: MED
# [8] = tested on: Rattus norvegicus; assay: Minimum effective dose at which significant increase in uterine weight/body weight in rat was determined (in vivo); type: functional; details: read-out: MED
# Method in brief: (§2)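 In 75-day OVX Sprague–Dawley rats dosed orally for 4 days, beginning 2 weeks post-ovariectomy with 5–6 rats per group, whole uteri were weighed the morning after fasting. MED is the lowest dose giving a significant (p≤0.05) rise in uterine weight/body weight, expressed as % increase over OVX controls ±SE.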
# [9] = tested on: Rattus norvegicus; assay: Minimum effective dose at which significant increase in uterine weight/body weight in rat was determined (in vivo); expressed as % increase relative to ovariectomized (OVX) controls; type: functional; method in brief: as §2
# [10] = tested on: Rattus norvegicus; assay: Percent protection of bone mineral density in the distal femur of OVX rat at a dose of 0.01 mg/kg/day; type: functional
# Method in brief: (§3)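 OVX Sprague–Dawley rats (6-month old, or 75-day old in one case) were dosed orally each day for 35 days, starting 4 days after ovariectomy. Digitized X-rays of the right distal femoral metaphysis gave BMD. % protection = (test − OVX)/(sham − OVX) × 100, reported ±SE.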
# [11] = tested on: Rattus norvegicus; assay: Percent protection of bone mineral density in the distal femur of OVX rat at a dose of 0.1 mg/kg/day; type: functional; method in brief: as §3
# [12] = tested on: Rattus norvegicus; assay: Percent protection of bone mineral density in the distal femur of OVX rat at a dose of 1 mg/kg/day; type: functional; method in brief: as §3
# [13] = tested on: Rattus norvegicus; assay: Percent protection of bone mineral density in the distal femur of OVX rat at a dose of 10 mg/kg/day; type: functional; method in brief: as §3
# [14] = tested on: Rattus norvegicus; assay: Percent protection of bone mineral density in the distal femur of 75-days old OVX rat at a dose of 0.01 mg/kg/day; type: functional; method in brief: as §3
# [15] = tested on: Rattus norvegicus; assay: Percent protection of bone mineral density in the distal femur of 75-days old OVX rat at a dose of 0.1 mg/kg/day; type: functional; method in brief: as §3
# [16] = tested on: Rattus norvegicus; assay: Percent protection of bone mineral density in the distal femur of 75-days old OVX rat at a dose of 10 mg/kg/day; type: functional; method in brief: as §3
# [17] = biological target: T1, Estrogen receptor; details: mcf7
# [18] = tested on: Rattus norvegicus; assay: Percent decrease in serum cholesterol relative to OVX control at 0.1 mg/kg in rats; type: functional; method in brief: as §1
# [19] = tested on: Rattus norvegicus; assay: Percent decrease in serum cholesterol relative to OVX control at 1.0 mg/kg in rats; type: functional; method in brief: as §1
# [20] = tested on: Rattus norvegicus; assay: Eosinophil peroxidase activity expressed as Vmax was determined in rat (in vivo) Eosinophil peroxidase activity expressed as Vmax was determined in rat (in vivo); type: functional; design: unit not given here
# [21] = tested on: Rattus norvegicus; assay: Percent decrease in serum cholesterol relative to OVX control at 10 mg/kg in rats; type: functional; method in brief: as §1
# [22] = tested on: Rattus norvegicus; assay: Eosinophil peroxidase activity expressed as Vmax was determined in rat (in vivo); type: functional
Compound,ED50 [3],Decrease [4],Decrease [5],Decrease [6],minimal effective dose [7],minimal effective dose [8],Increase [9],Protection [11],Protection [12],Protection [13],IC50 [17],other results
O=C(O)c1ccc2c(C(=O)c3ccc(OCCN4CCCCC4)cc3)c(-c3ccc(O)cc3)sc2c1,9 mg/kg,-16.4%,12.5%,53.3%,> 10 mg/kg,1 mg/kg,40.8%,–,–,–,–,relative binding affinity (RBA) [1]: inactive; IC50 [2]: Not Active
O=C(c1ccc(OCCN2CCCCC2)cc1)c1c(-c2ccc(O)cc2)sc2cc(O)ccc12 [RALOXIFENE],0.2 mg/kg,44.9%,66.7%,74%,> 10 mg/kg,0.1 mg/kg,23.5%,50%,57.7%,53.8%,–,Protection [10]: 9.6%
Cl.O=C(c1ccc(OCCN2CCCCC2)cc1)c1c(-c2ccc(O)cc2)sc2ccccc12,< 0.1 mg/kg,70.7%,69.9%,67.4%,> 10 mg/kg,0.1 mg/kg,39.2%,–,41.8%,–,35 nM,Protection [14]: -1.3%; Protection [15]: -4%; Protection [16]: 26.7%
O=C(c1ccc(OCCN2CCCCC2)cc1)c1c(-c2ccc(O)c3ccccc23)sc2cc(O)ccc12,1.2 mg/kg,–,–,59.9%,0.1 mg/kg,0.1 mg/kg,59.6%,42.3%,82.5%,–,2 nM,Decrease [18]: 31.6%; Decrease [19]: 54.7%; Eosinophil peroxidase activity (Vmax) [20]: 29.4; Protection [10]: 35.9%
O=C(c1ccc(OCCN2CCCCC2)cc1)c1c2ccc(O)cc2sc1[C@H]1CC[C@H](O)CC1,1 mg/kg,–,–,60.4%,> 10 mg/kg,0.1 mg/kg,46.7%,17%,61.3%,67.4%,–,Decrease [18]: 48.7%; Decrease [19]: 41.1%
O=C(c1ccc(OCCN2CCCCC2)cc1)c1c(-c2ccc(C(F)(F)F)cc2)sc2cc(O)ccc12,0.4 mg/kg,–,–,–,5 mg/kg,5 mg/kg,–,–,–,–,1000 nM,Decrease [21]: 71.5%
COC(=O)c1ccc2c(C(=O)c3ccc(OCCN4CCCCC4)cc3)c(-c3ccc(O)cc3)sc2c1.Cl,2.8 mg/kg,13.8%,42.8%,61%,> 10 mg/kg,0.1 mg/kg,37.5%,-10%,17%,43.9%,–,–
Cl.O=C(c1ccc(OCCN2CCCCC2)cc1)c1c(-c2ccc(Cl)cc2)sc2ccccc12,–,–,–,–,–,–,–,–,–,–,–,IC50 [2]: Not Active
O=C(c1ccc(OCCN2CCCCC2)cc1)c1c(Cc2ccc(O)cc2)sc2cc(O)ccc12,4 mg/kg,–,–,–,> 10 mg/kg,5 mg/kg,36.9%,–,–,–,5 nM,Decrease [18]: -17.6%; Decrease [19]: 41.7%; Decrease [21]: 54%
CCc1ccc(-c2sc3cc(O)ccc3c2C(=O)c2ccc(OCCN3CCCCC3)cc2)cc1,4.3 mg/kg,3.3%,37.2%,57.4%,1 mg/kg,10 mg/kg,29.7%,–,–,–,5 nM,Increase [22]: 39.9 Vmax
Cc1ccc2c(C(=O)c3ccc(OCCN4CCCCC4)cc3)c(-c3ccc(O)cc3)sc2c1.Cl,> 10 mg/kg,16.9%,33.9%,21.6%,> 10 mg/kg,1 mg/kg,23.9%,–,–,–,300 nM,relative binding affinity (RBA) [1]: inactive
O=C(c1ccc(OCCN2CCCCC2)cc1)c1c(-c2cccc(O)c2)sc2cc(O)ccc12,0.8 mg/kg,–,–,–,> 10 mg/kg,> 10 mg/kg,–,-30.9%,79.7%,44.2%,3.2 nM,–
O=C(c1ccc(OCCN2CCCCC2)cc1)c1c(-c2ccc(O)c(F)c2)sc2cc(O)ccc12,0.4 mg/kg,45.9%,59.2%,55.3%,> 10 mg/kg,0.1 mg/kg,34.3%,34.1%,68%,69.8%,0.3 nM,Protection [10]: 34.5%
C[C@]12CC[C@@H]3c4ccc(O)cc4CC[C@H]3[C@@H]1CC[C@@H]2O [ESTRADIOL],–,–,–,–,–,–,–,–,–,–,–,IC50 [2]: Not Active
CC(C)c1ccc(-c2sc3cc(O)ccc3c2C(=O)c2ccc(OCCN3CCCCC3)cc2)cc1,3.6 mg/kg,-24.1%,47.1%,48.5%,1 mg/kg,0.1 mg/kg,24.9%,–,–,–,30 nM,Increase [22]: 33.3 Vmax
CCSCc1ccc(-c2sc3cc(O)ccc3c2C(=O)c2ccc(OCCN3CCCCC3)cc2)cc1,2.5 mg/kg,21.7%,40.1%,63%,1 mg/kg,1 mg/kg,30.5%,–,–,–,100 nM,Eosinophil peroxidase activity (Vmax) [20]: 36.9
